TRPC4 potent = allosteric potentiators of mouse TRPC4 channel | B-score at 10 µM | hit rate 0.42% among 310,000 | HEK293 TRPC4beta/mu-opioid, DAMGO EC20, Fluo-4 Ca2+ flux; hits give high values;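 active = B-score of calcium response area above 5 SD of library B-scores, with initial fluorescence ratio within 5 SD of library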;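 also: B-score of integrated fluorescence ratio over time as area under calcium response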
TRPC4 block = blocks the mouse TRPC4 cation channel. Q9QUQ5. HEK293 TRPC4beta/mu-opioid, DAMGO-evoked Fluo4 calcium flux; hits give low values. B-score at 10 µM. hit rate 0.39% among 300,000;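 active = B-score over 3 SD under the library average, no early fluorescence shift, positive overall ratio signal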
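Assay system: Stable TRPC4beta/mu-opioid receptor HEK293 cells | Reagent: DAMGO in two steps, submaximal then maximal | Compound dosing: Single concentration per test compound | Signal: Fluo4 Ca2+ flux fluorescence | Evaluation: Per-well B score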
TRPC6 inhibitor = blocks the mouse TRPC6 cation channel; Q61143; HEK293-TRPC6, membrane potential dye, ACh-evoked depolarization; hits give low values; B-score at 10 µM; hit rate 1.1% among 310,000; AID 2553;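 active = B-score under library mean minus 3 SD, initial fluorescence not abnormally high, positive integrated signal ratio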;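 also: B-score derived from integrated fluorescence ratio over the kinetic read; more negative B-score means stronger inhibition of depolarization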
Target sequence (Q61143 whole entry, looked up): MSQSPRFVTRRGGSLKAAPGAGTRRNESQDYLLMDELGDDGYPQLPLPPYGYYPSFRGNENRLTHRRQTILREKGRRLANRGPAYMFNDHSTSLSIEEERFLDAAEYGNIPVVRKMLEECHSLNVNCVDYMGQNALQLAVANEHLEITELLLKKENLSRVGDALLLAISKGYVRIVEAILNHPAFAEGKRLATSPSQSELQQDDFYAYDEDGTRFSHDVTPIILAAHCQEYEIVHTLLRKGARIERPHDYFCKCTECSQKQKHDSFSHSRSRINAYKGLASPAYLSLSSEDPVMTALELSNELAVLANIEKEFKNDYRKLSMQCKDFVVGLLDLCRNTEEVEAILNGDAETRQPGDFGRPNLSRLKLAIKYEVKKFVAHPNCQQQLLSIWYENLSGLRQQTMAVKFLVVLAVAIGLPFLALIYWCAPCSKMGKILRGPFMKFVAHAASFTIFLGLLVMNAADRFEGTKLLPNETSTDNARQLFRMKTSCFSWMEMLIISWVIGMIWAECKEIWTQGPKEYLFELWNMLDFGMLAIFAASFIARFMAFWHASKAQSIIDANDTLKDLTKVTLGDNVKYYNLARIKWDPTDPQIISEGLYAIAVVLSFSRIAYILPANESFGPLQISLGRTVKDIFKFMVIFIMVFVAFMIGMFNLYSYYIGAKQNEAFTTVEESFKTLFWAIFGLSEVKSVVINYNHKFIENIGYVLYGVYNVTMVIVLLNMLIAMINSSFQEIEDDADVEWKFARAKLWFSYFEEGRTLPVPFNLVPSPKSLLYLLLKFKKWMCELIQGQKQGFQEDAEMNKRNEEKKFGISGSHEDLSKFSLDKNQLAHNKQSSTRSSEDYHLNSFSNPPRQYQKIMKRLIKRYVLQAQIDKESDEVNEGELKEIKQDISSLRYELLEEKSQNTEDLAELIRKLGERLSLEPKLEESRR
TRPC4 act = opens the mouse TRPC4 cation channel; B-score at 10 µM; Q9QUQ5; HEK293 TRPC4beta/mu-opioid, Fluo4 calcium fluorescence; hits give high values; hit rate 0.49% among 310,000;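 active = B-score above 5 SD of library B-scores, and initial fluorescence ratio not above library mean plus 5 SD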;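 also: positive B-score marks a calcium rise read as TRPC4 activation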
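system = HEK293 cells stably co-expressing mouse TRPC4beta and mu-opioid receptor | schedule = Fluo4 dye loading 45 min at room temperature, 110 s recording | measure = B-scored integrated calcium fluorescence ratio | signal = Fluo4 calcium-sensitive dye fluorescence, kinetic, 1 Hz baseline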
TRPC6 act = mouse TRPC6 channel activation | Q61143 | HEK293-TRPC6 membrane potential dye fluorescence; hits give high values | B-score at 10 µM | hit rate 0.13% among 310,000;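 active = B-score of the integrated fluorescence ratio above library mean plus 3 SD, and starting fluorescence ratio within library mean plus 5 SD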;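 also: higher score means more depolarization so channel activation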
TRPC4 sel inh 2 = mouse TRPC4 off-target activity of TRPC6 inhibitors, second screen | HEK293 TRPC4/MOR, membrane potential dye fluorescence; channel activated by saturating DAMGO dose | hit rate 42% among 920 | shares compounds with TRPC6 inhibitor | inhibition, % at 10 µM | AID 2776;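 active = compounds whose fluorescence signal differed from control wells by over 3 SD, either direction, in both duplicate plates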
TRPC4 spec = tests whether TRPC6 inhibitors also affect mouse TRPC4 | HEK293 TRPC4/mu-opioid, membrane potential fluorescence | hit rate 61% among 920 | shares compounds with TRPC6 inhibitor | activity change, negative = inhibition, % at 10 µM;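 active = rise or fall in signal beyond 3 SD of buffer-only wells in both replicate plates, either sign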;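 also: integrated kinetic ratio of fluorescence range over baseline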
HEK293 MPD ctr 2-1 = second check of TRPC6 inhibitor effects in parental HEK293 cells; hit rate 31% among 920; parental HEK293 membrane potential dye fluorescence; maximal acetylcholine challenge after compound addition; signal change vs control, % at 10 µM; shares compounds with TRPC6 inhibitor;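 active = membrane potential signal moving either way by over 3 SD of the maximum-effect control, in both duplicate plates, meaning non-specific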
HEK293 MPD ctr-1 = checks TRPC6 inhibitor effects in parental HEK293 cells; hit rate 60% among 920; parental HEK293 membrane potential dye fluorescence; AID 2780; membrane potential signal change, % at 10 µM; shares compounds with TRPC6 inhibitor;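 active = membrane potential signal shifting up or down by more than 3 SD of buffer-only wells, on both duplicate plates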
HEK293 MPD ctr-2 = counter-screen for TRPC6 modulators: effect in parental HEK293 cells; shares compounds with TRPC6 inhibitor; membrane potential dye fluorescence; membrane potential signal change, % at 10 µM; hit rate 51% among 2,400;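 active = membrane potential signal moves up or down beyond 5 SD from buffer-only wells, on both duplicate plates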
HEK293 MPD ctr 2-2 = second counter-screen for TRPC6 modulators: effect in parental HEK293 cells; shares compounds with TRPC6 inhibitor; membrane potential dye fluorescence; after compound, maximal acetylcholine stimulation; inhibition, % at 10 µM; hit rate 14% among 2,400;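 active = membrane potential signal drops by more than 5 SD from the mean control signal, in both duplicate plates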;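 also: plate controls were acetylcholine ECmax control wells for no effect and buffer only wells for full effect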
TRPC4 ctr mod = tests whether TRPC6 modulators also affect mouse TRPC4 | shares compounds with TRPC6 inhibitor | HEK293 TRPC4/mu-opioid, membrane potential fluorescence | percent change from control (negative = decrease, positive = increase), % at 10 µM | hit rate 69% among 2,400;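 active = membrane potential signal moved up or down beyond 5 SD of buffer control wells, in both duplicate plates, actives on both sides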;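 also: plate controls were assay buffer wells for no effect and DAMGO maximal-effect wells for full effect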
TRPC4/MOR inh 2 = second selectivity test of TRPC6 modulators against mouse TRPC4; AID 488928; hit rate 55% among 2,400; shares compounds with TRPC6 inhibitor; inhibition, % at 10 µM; HEK293 TRPC4/mu-opioid, membrane potential dye fluorescence; stimulated with maximal-effect DAMGO;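 active = drop in membrane potential signal beyond 5 SD of the control wells in both duplicate plates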;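 also: TRPC4 counter screen for TRPC6 hits run under conditions tuned for TRPC6 not TRPC4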
TRPC6 block conf = mouse TRPC6 inhibitor confirmation; inhibition, % at 10 µM; hit rate 43% among 3,300; HEK293-TRPC6, membrane potential dye, ACh-evoked depolarization; shares compounds with TRPC6 inhibitor;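 active = fluorescence ratio falls more than 5 SD below the full-stimulation control mean, in both duplicate runs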;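 also: integrated fluorescence ratio of peak minus minimum over baseline after agonist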
TRPC6 act conf = confirmation of mouse TRPC6 activators; activation, % at 10 µM; shares compounds with TRPC6 inhibitor; HEK293-TRPC6 membrane potential dye fluorescence, FDSS; hit rate 11% among 2,800; AID 488961;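 active = ratio signal rise beyond 5 SD above unstimulated control wells' mean, seen in both duplicate runs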;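 also: plate controls were buffer EC0 wells for no effect and acetylcholine ECmax response for full effect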
* hit, by the source's call; i = inactive; nt = not tested or not shown. Hits are enriched below; roughly 2.3% of the tested compounds scored in any of these assays.

SMILES	TRPC4 potent	TRPC4 block	TRPC6 inhibitor	TRPC4 act	TRPC6 act	TRPC4 sel inh 2	TRPC4 spec	HEK293 MPD ctr 2-1	HEK293 MPD ctr-1	TRPC6 block conf	TRPC6 act conf	others
CCN(CC)CCCOC(=O)C(OC(C)C)(c1ccccc1)c1ccccc1	i	i	-9.05*	i	i	65.5%*	39.5%*	i	21.9%*	57.0%*	nt
O=[N+]([O-])c1ccc(N2CCCNCC2)c2ncccc12	i	i	-11.3*	138*	i	nt	nt	nt	nt	96.5%*	i	HEK293 MPD ctr-2=-444.5%*;HEK293 MPD ctr 2-2=110.5%*;TRPC4 ctr mod=-51.5%*;TRPC4/MOR inh 2=79.0%*
CN1[C@@H]2CC[C@H]1CC(OC(=O)C(CO)c1ccccc1)C2 (some centres undefined)	i	i	-6.94*	i	i	i	i	-17.5%*	i	101.0%*	i
CCOc1cccc(=NC2CCCCC2)c2c(C)n(C)c(C)c12	i	i	-7.5*	i	i	50.5%*	6.9%*	-69.0%*	i	i	i
CN1CCN(CCC(C#N)(c2ccccc2)c2ccccc2)CC1	i	i	-7.24*	i	i	i	2.6%*	15.0%*	7.2%*	i	nt
CN1CCN(Cc2ccc3ccccc3c2)CC1	i	i	i	i	i	nt	nt	nt	nt	nt	nt
CCOC(C(=O)OCCCN(CC)CC)(c1ccccc1)c1ccccc1	i	i	i	i	i	nt	nt	nt	nt	nt	nt
Cc1ccc(C(=O)c2cc(Br)ccc2N)cc1	i	i	i	i	i	nt	nt	nt	nt	nt	nt
CCc1cc2c(N3CCN(C)CC3)ncnc2s1	i	i	i	i	i	nt	nt	nt	nt	nt	nt
CC[N+]12CCC(CC1)C(C(O)(c1ccccc1)c1ccccc1)C2 (centres undefined)	i	i	-6.02*	i	i	nt	nt	nt	nt	81.5%*	i	HEK293 MPD ctr-2=i;HEK293 MPD ctr 2-2=i;TRPC4 ctr mod=i;TRPC4/MOR inh 2=i
CN1CCC(=O)N(CCN=[N+]=[N-])CC1	i	i	i	i	i	nt	nt	nt	nt	nt	nt
CC1C(c2cccs2)=[N+]([O-])C(C)(C(=O)c2ccc(F)cc2)N1O (centres undefined)	i	i	i	i	i	nt	nt	nt	nt	nt	nt
C#CC[N+]1(C)[C@@H]2CC(OC(=O)C(CO)c3ccccc3)C[C@H]1C(O)C2 (some centres undefined)	i	i	-9.94*	i	i	i	i	1.5%*	i	87.4%*	i
N#CCCn1cc(C(=O)Nc2ccc(F)cc2)c(-c2ccccc2)n1	i	i	i	i	i	nt	nt	nt	nt	nt	nt
Fc1c(F)c(F)c(N2CCNCC2)c(F)c1F	i	i	i	i	i	nt	nt	nt	nt	nt	nt

Source: PubChem
